Experimental data as given in ChEMBL document CHEMBL1148725, “2,2,2-Trichloro-N-({2-[2-(dimethylamino)ethyl]-1,3-dioxo-2,3-dihydro-1H-benzo[de]isoquinolin- 5-yl}carbamoyl)acetamide (UNBS3157), a novel nonhematotoxic naphthalimide derivative with potent antitumor activity” (J Med Chem, 2007).

What was measured:
[1] = Antiproliferative activity against Hs683 cells after 72 hrs by MTT assay; format: functional, cell-based, Homo sapiens, Hs 683
Summary of the method: (§1)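 Cells cultured with each compound for three days; growth then read by the MTT colorimetric assay and reported as IC50 (µM).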

[2] = Antiproliferative activity against U373MG cells after 72 hrs by MTT assay; format: functional, cell-based, Homo sapiens, U-373MG ATCC; summary of the method: as §1
[3] = system: HCT-15; assay: Antiproliferative activity against HCT15 cells after 72 hrs by MTT assay; format: functional, cell-based, Homo sapiens; summary of the method: as §1
[4] = system: LoVo; assay: Antiproliferative activity against LoVo cells after 72 hrs by MTT assay; format: functional, cell-based, Homo sapiens; summary of the method: as §1
[5] = system: A549; assay: Antiproliferative activity against A549 cells after 72 hrs by MTT assay; format: functional, cell-based, Homo sapiens; summary of the method: as §1
[6] = system: MCF7; assay: Antiproliferative activity against MCF7 cells after 72 hrs by MTT assay; format: functional, cell-based, Homo sapiens; settings: Homo sapiens, MCF7, 72 h; summary of the method: as §1
[7] = Toxicity in ip dosed B6D2F1 mouse; format: organism-based; settings: in vivo
Summary of the method: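 Acute MTD was set by a single i.p. dose to groups of three healthy female B6D2F1 mice, at 2.5, 5, 10, 20, 40, 80 and 160 mg/kg. The MTD is the dose just below the lowest dose that killed at least one mouse.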

[8] = system: L1210; assay: Antitumor activity in L1210 cells xenografted B6D2F1 mouse at 80 mg/kg, ip relative to control; format: functional; settings: route intraperitoneal
Summary of the method: (§2)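 Mice grafted with L1210 leukaemia cells on day 0, then dosed i.p. four times weekly on days 1-4 and 8-11. Five mice per group. Outcome is %T/C, the median survival of treated over control. Kruskal-Wallis test followed by Dunn comparisons against control.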

[9] = system: L1210; assay: Antitumor activity in L1210 cells xenografted B6D2F1 mouse at 40 mg/kg, ip relative to control; format: functional; settings: route intraperitoneal; summary of the method: as §2

Row | Structure (SMILES) | IC50 ([1]; Homo sapiens, Hs 683, 72 h) [µM] | IC50 ([2]; Homo sapiens, U373 MG, 72 h) [µM] | IC50 ([3]; Homo sapiens, HCT-15, 72 h) [µM] | IC50 ([4]; Homo sapiens, LoVo, 72 h) [µM] | IC50 ([5]; Homo sapiens, A549, 72 h) [µM] | IC50 [6] [µM] | MTD [7] [mg/kg] | Activity [8] [%] | Activity [9] [%] | IC50 ([1]; hs 683) [µM] | IC50 ([2]; u-373mg atcc) [µM] | IC50 ([3]; hct-15) [µM] | IC50 ([4]; lovo) [µM] | IC50 ([5]; a549) [µM]
1 | COc1cc(/C=N\c2cc3c4c(cccc4c2)C(=O)N(CCN(C)C)C3=O)cc(OC)c1OC | > 10 | 6.4 | > 10 | 5 | 6.7 | > 10 | > 80 | 107 | – | – | – | – | – | –
2 | CN(C)CCN1C(=O)c2cccc3cc(NC(=O)C(F)(F)F)cc(c23)C1=O | 8.7 | 8.1 | > 10 | 4.5 | 9.5 | 9.6 | 40 | – | 124 | – | – | – | – | –
3 | CN(C)CCN1C(=O)c2cccc3cc(NCc4ccc5c(c4)OCO5)cc(c23)C1=O.Cl | – | – | 4.5 | 3.7 | > 10 | > 10 | > 80 | 207 | – | 4.5 | 4 | – | – | –
4 | CN(C)CCN1C(=O)c2cccc3cc(NCc4ccc5c(c4)OCO5)cc(c23)C1=O | – | – | – | – | – | – | > 80 | – | 140 | 9.8 | > 10 | 8.2 | 4.8 | 8.5
5 | CN(C)CCN1C(=O)c2cccc3cccc(c23)C1=O | 6.9 | 7.5 | 9.2 | 4.7 | 5.6 | 10 | 40 | 156 | – | – | – | – | – | –
6 | CCOC(=O)CCC(=O)Nc1cc2c3c(cccc3c1)C(=O)N(CCN(C)C)C2=O | > 10 | > 10 | > 10 | > 10 | > 10 | > 10 | > 80 | 156 | – | – | – | – | – | –
7 | CN(C)CCN1C(=O)c2cccc3cc(NCc4cc5c(cc4[N+](=O)[O-])OCO5)cc(c23)C1=O | – | – | – | – | – | – | > 80 | 157 | – | > 10 | – | > 10 | 8.1 | –
8 | CN(C)CCN1C(=O)c2cccc3cc(NC(=O)Nc4ccc(C#N)cc4)cc(c23)C1=O | 5 | 0.9 | 9.7 | 4.2 | 3.5 | 3.1 | > 80 | 207 | – | – | – | – | – | –
9 | CN(C)CCN1C(=O)c2cccc3cc(NCc4ccccc4O[C@H]4O[C@H](CO)[C@@H](O)[C@H](O)[C@H]4O)cc(c23)C1=O.Cl | > 10 | > 10 | > 10 | > 10 | > 10 | > 10 | > 80 | – | 129 | – | – | – | – | –
10 | CN(C)CCN1C(=O)c2cccc3cc(NC(=S)Nc4ccc(Cl)cc4)cc(c23)C1=O | > 10 | > 10 | > 10 | 8.7 | > 10 | > 10 | > 80 | 164 | – | – | – | – | – | –
11 | CN(C)CCN1C(=O)c2cccc3cc(NC(=O)CCCCl)cc(c23)C1=O | > 10 | > 10 | > 10 | 10 | > 10 | > 10 | > 80 | 164 | – | – | – | – | – | –
12 | CN(C)CCN1C(=O)c2cccc3cc(/N=C\c4ccc(C#N)cc4)cc(c23)C1=O | > 10 | 4.2 | 9.9 | 4.1 | 7.7 | 7.4 | > 80 | 135 | – | – | – | – | – | –
13 | CN(C)CCN1C(=O)c2cccc3cc(NC(=S)Nc4ccc(C#N)cc4)cc(c23)C1=O | > 10 | 9.4 | > 10 | > 10 | > 10 | > 10 | > 80 | – | – | – | – | – | – | –
14 | CN(C)CCN1C(=O)c2cccc3cc(NC=O)cc(c23)C1=O | 4.8 | 4.4 | 4.3 | 6.6 | 3.9 | 7.4 | > 80 | – | – | – | – | – | – | –
15 | CN(C)CCN1C(=O)c2cccc3cc(NCc4ccccc4O[C@H]4O[C@H](CO)[C@@H](O)[C@H](O)[C@H]4O)cc(c23)C1=O | – | – | – | – | – | – | > 80 | 113 | – | – | – | – | – | –
16 | CN(C)CCN1C(=O)c2cccc3cc(NCc4ccc5c(c4)OCCO5)cc(c23)C1=O | 5.5 | 7.1 | 6.7 | 4 | 9.7 | 8.9 | > 80 | 150 | – | – | – | – | – | –
17 | COc1cc(/C=N\c2cc3c4c(cccc4c2)C(=O)N(CCN(C)C)C3=O)ccc1O | > 10 | > 10 | > 10 | > 10 | > 10 | > 10 | > 80 | 164 | – | – | – | – | – | –
18 | CN(C)CCN1C(=O)c2cccc3cc(NC(=S)NCc4ccc5c(c4)OCO5)cc(c23)C1=O | > 10 | > 10 | > 10 | > 10 | > 10 | > 10 | > 80 | – | – | – | – | – | – | –
19 | CN(C)CCN1C(=O)c2cccc3cc(NC(=O)Nc4ccc(Cl)cc4)cc(c23)C1=O | 2.8 | 3.6 | 3.1 | 2 | 1.9 | 2.4 | 80 | 161 | – | – | – | – | – | –
20 | CN(C)CCN1C(=O)c2cccc3cc(NCc4cc5c(cc4[N+](=O)[O-])OCO5)cc(c23)C1=O.Cl | 7.6 | > 10 | 8 | 5 | > 10 | > 10 | > 80 | 150 | – | – | – | – | – | –
21 | CN(C)CCN1C(=O)c2cccc3cc(NC(=O)Nc4ccc(OC(F)(F)F)cc4)cc(c23)C1=O | 2.6 | 3.1 | 5.8 | 3.2 | 3.1 | 6.5 | > 80 | 194 | – | – | – | – | – | –
22 | CCOC(=O)c1ccc(NC(=O)Nc2cc3c4c(cccc4c2)C(=O)N(CCN(C)C)C3=O)cc1 | 2.1 | 2.1 | 7.4 | 1.5 | 1.6 | 3.1 | > 80 | 187 | – | – | – | – | – | –
23 | CN(C)CCN1C(=O)c2cccc3cc(NC(=S)Nc4ccc(OC(F)(F)F)cc4)cc(c23)C1=O | 6.4 | 3.6 | 5.9 | 4 | 4.3 | 4.8 | 40 | 171 | – | – | – | – | – | –
24 | CN(C)CCN1C(=O)c2cccc3cc(NC(=O)Nc4ccc5c(c4)OCO5)cc(c23)C1=O | 5.8 | 1.4 | 7.7 | 4.4 | 5.5 | 6.6 | > 80 | 187 | – | – | – | – | – | –
